Experimental data published in ChEMBL document CHEMBL4152184, “NB 06: From a simple lysosomotropic aSMase inhibitor to tools for elucidating the role of lysosomes in signaling apoptosis and LPS-induced inflammation” (Eur J Med Chem, 2018).
The source made the active and inactive calls. No cut-off for these calls is given here.

Key:
[1] = biological target: T1, Sphingomyelin phosphodiesterase (Homo sapiens, UniProt P17405); assay: Inhibition of mmLDL-stimulated acid sphingomyelinase in human PBMC lysates using BODIPY FL C5-sphingomyelin as substrate preincubated for 30 mins followed by mmLDL stimulation measured after 2 hrs by HPLC method
T1 sequence (P17405 whole entry): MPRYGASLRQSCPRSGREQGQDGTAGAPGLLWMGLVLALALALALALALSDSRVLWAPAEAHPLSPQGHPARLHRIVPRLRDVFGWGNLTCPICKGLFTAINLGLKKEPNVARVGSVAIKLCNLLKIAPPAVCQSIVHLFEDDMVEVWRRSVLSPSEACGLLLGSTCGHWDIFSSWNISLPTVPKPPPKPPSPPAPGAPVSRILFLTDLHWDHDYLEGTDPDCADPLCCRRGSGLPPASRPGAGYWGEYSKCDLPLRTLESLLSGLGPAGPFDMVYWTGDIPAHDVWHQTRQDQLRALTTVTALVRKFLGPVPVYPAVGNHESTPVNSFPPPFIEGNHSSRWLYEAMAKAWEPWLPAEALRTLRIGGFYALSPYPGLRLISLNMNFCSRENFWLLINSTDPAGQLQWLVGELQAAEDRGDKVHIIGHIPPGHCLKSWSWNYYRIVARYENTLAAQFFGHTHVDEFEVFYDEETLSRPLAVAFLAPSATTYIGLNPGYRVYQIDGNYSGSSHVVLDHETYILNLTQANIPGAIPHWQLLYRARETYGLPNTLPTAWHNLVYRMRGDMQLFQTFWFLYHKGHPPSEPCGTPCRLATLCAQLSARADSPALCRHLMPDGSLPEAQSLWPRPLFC

PBMC [2] = assay: Inhibition of mmLDL-stimulated apoptosis in human PBMC assessed as apoptotic cells at 2 uM preincubated for 30 mins followed by mmLDL stimulation measured after 4 hrs by YO-PRO-1/Hoechst 33342 staining based assay (reference value: 100%); format: functional; parameters: scale not given: the % may be the effect or the level left
Summary of the method: (§1)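 PBMC pre-incubated 30 min with 2 μM compound, then stimulated with mmLDL (27 μg/mL; line 5) or TNFalpha (3 ng/mL; line 1) for 4 h. Apoptotic cells stained with YO-PRO-1 and all cells with Hoechst 33342. Each plate had control, stimulus, compound alone and compound plus stimulus; n = 3. Values are on a 0% (untreated control, corrected for spontaneous apoptosis) to 100% (stimulus alone) scale; means ± SE.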

PBMC [3] = assay: Inhibition of TNFalpha-stimulated apoptosis in human PBMC assessed as apoptotic cells at 2 uM preincubated for 30 mins followed by TNFalpha stimulation measured after 4 hrs by YO-PRO-1/Hoechst 33342 staining based assay relative to control; format: functional; parameters: scale not given: the % may be the effect or the level left
Summary of the method: as §1

[4] = biological target: T2, Sphingomyelin phosphodiesterase (Homo sapiens) (UniProt P17405); assay: Inhibition of mmLDL-stimulated acid sphingomyelinase in human PBMC lysates at 0.5 to 50 uM preincubated for 30 mins followed by mmLDL stimulation measured after 4 hrs by YO-PRO-1/Hoechst 33342 staining based assay
T2 sequence (whole entry): T1 sequence (P17405 whole entry)

[5] = biological target: T2, Sphingomyelin phosphodiesterase (Homo sapiens); assay: Inhibition of mmLDL-stimulated acid sphingomyelinase in human PBMC lysates assessed as enzyme residual activity at 25 uM using BODIPY FL C5-sphingomyelin as substrate preincubated for 30 mins followed by mmLDL stimulation measured after 2 hrs by HPLC method

SMILES	IC50 [1] [µM]	inhibition [4]	Activity [5] [%]	Activity (PBMC [2]) [%]	Activity (PBMC [3]) [%]
COc1ccc(CN2C(=O)COc3ccccc32)cc1	> 250			100	
COc1ccc(CN(C)CCCn2c3ccccc3c3ccccc32)cc1				17	
COc1ccc(CCN(C)CCCN2c3ccccc3Sc3ccc(Cl)cc32)cc1OC	12			31	18
COc1ccc(CCN(C)CCN2c3ccccc3CCc3ccccc32)cc1OC				30	58
COc1ccc(CCN2CCCn3c4c(c5ccccc53)CCCC42)cc1 (stereo not given)	15			25	
COc1ccc(CCN(C)C(F)(F)C(F)(F)C(F)(F)C(F)(F)n2c3ccccc3c3ccccc32)cc1	> 250			80	
COc1ccc(CCNCCCNC2c3ccccc3CCc3ccccc32)cc1OC	39			43	
COc1ccc(CCNCCNc2cccc3ccccc23)cc1	116			87	
COc1ccc(CCN2CCCN(C3c4ccccc4CCc4ccccc43)C2)cc1				27	17
COc1ccc(CCN(C)CCCN2c3ccccc3Oc3ccccc32)cc1				25	43
COc1ccc(Cn2c(=O)c3ccccc3n(Cc3ccc(OC)cc3)c2=O)cc1	> 250			4	
COc1ccc(Cn2c(=O)[nH]c3ccccc3c2=O)cc1	> 250			57	59
COc1ccc(CCN(C)CCN2c3ccccc3Sc3ccccc32)cc1OC				72	
COc1ccc(CCN(C)CCCN2c3ccccc3Sc3ccc(Cl)cc32)cc1				71	
COc1ccc(CCNCCNc2cccc3ccccc23)cc1OC	112			65	
COc1ccc(CCN2CCn3c4c(c5ccccc53)CCCC42)cc1 (stereo not given)	> 250			19	

SMILES	IC50 [1] [µM]	inhibition [4]	Activity [5] [%]	Activity (PBMC [2]) [%]	Activity (PBMC [3]) [%]
COc1ccc(CCNCc2cccc3ccccc23)cc1	240			100	
COc1ccc(CCN(Cc2ccccc2)c2ccccn2)cc1	> 250			85	
COc1ccc(CCN(C)CCN2c3ccccc3Sc3ccccc32)cc1				25	25
COc1ccc(CCNCc2cccc3ccccc23)cc1OC	96			86	
COc1ccc(CCN(C)CCCn2ccc3ccccc32)cc1	21			84	
COc1ccc(CCN(C)CCCN(c2ccccc2)c2ccccc2)cc1	> 250			35	
COc1ccc(CCN(C)CCCN2c3ccccc3CCc3ccccc32)cc1				36	30
COc1ccc(CCN2[C@H](C)CN(CCCn3c4ccccc4c4ccccc43)C[C@@H]2C)cc1OC	141			35	
COc1ccc(Cn2c3ccccc3c3ccccc32)cc1	156			14	30
COc1cc(CCN(C)CCCn2c3ccccc3c3ccccc32)c(OC)cc1CCN(C)CCCn1c2ccccc2c2ccccc21	10	Active		7	
COc1ccc(CCN(C)CCCN(c2ccccc2)c2ccccc2)cc1OC				59	
COc1ccc(CCN2CCN(CCn3c4ccccc4c4ccccc43)CC2)cc1				14	16
COc1ccc(CCN2[C@H](C)CN(CCCn3c4ccccc4c4ccccc43)C[C@@H]2C)cc1				25	0
COc1ccc(CC(=O)N(C)CCCN2c3ccccc3Sc3ccc(Cl)cc32)cc1OC	> 250			41	
COc1ccc(CCN(C)CCCn2c3ccccc3c3ccccc32)cc1OC	14			24	41
CN(C)CCCN1c2ccccc2Sc2ccc(Cl)cc21 [CHLORPROMAZINE]	11				

The next lines start with results.

IC50 [1] [µM]	inhibition [4]	Activity [5] [%]	SMILES	Activity (PBMC [2]) [%]	Activity (PBMC [3]) [%]
107			COc1ccc(CC(=O)N(C)CCCN2c3ccccc3CCc3ccccc32)cc1	69	
10			COc1ccc(CCN(C)CCC=C2c3ccccc3CCc3ccccc32)cc1OC	79	
17			COc1ccc(CCN(C)CCN2c3ccccc3CCc3ccccc32)cc1	49	35
17			COc1ccc(CCN(C)CCCN2Cc3ccccc3CCc3ccccc32)cc1	8	2
43			COc1ccc(CCN2[C@H](C)CN(CCCN3c4ccccc4Oc4ccccc43)C[C@@H]2C)cc1	10	
6			COc1ccc(CCN(C)CCn2c3ccccc3c3ccccc32)cc1	9	55
10			COc1ccc(CCN(C)CCC=C2c3ccccc3CCc3ccccc32)cc1	10	
16			COc1ccc(CCN(C)CCCN2c3ccccc3Sc3ccccc32)cc1OC	52	
> 250			COc1ccc(CC(=O)N(C)CCCn2c3ccccc3c3ccccc32)cc1	100	
5			CN(C)CCCN1c2ccccc2CCc2ccccc21 [IMIPRAMINE]	15	16
9			COc1ccc(CCN(C)CCCN2c3ccccc3Sc3ccccc32)cc1	100	
17			COc1ccc(CCNCCCNC2c3ccccc3CCc3ccccc32)cc1		
		20	CNCCCN1c2ccccc2CCc2ccccc21		
31			COc1ccc(CCN(C)CCCN2c3ccccc3CCc3ccccc32)cc1OC	73	
13			COc1ccc(CCN(C)CCCN2c3ccccc3Oc3ccccc32)cc1OC	36	
38			COc1ccc(CCN(C)CCCN2C(=O)COc3ccccc32)cc1		
> 250			COc1ccc(CC(=O)N(C)CCN2c3ccccc3CCc3ccccc32)cc1	94	90
